Activity calls are given as the source filed them. The calls are words filed in the database; no cut-off is given here.
What was measured:
[1] = target: T1, Protein deacetylase HDAC6 (Homo sapiens, UniProt Q9UBN7); assay: Inhibition of full length recombinant human N-terminal GST-tagged HDAC6 expressed in baculovirus infected insect cells using RHK-K(Ac)-AMC as substrate after 90 mins by fluorescence assay
T1 sequence (Q9UBN7 whole entry): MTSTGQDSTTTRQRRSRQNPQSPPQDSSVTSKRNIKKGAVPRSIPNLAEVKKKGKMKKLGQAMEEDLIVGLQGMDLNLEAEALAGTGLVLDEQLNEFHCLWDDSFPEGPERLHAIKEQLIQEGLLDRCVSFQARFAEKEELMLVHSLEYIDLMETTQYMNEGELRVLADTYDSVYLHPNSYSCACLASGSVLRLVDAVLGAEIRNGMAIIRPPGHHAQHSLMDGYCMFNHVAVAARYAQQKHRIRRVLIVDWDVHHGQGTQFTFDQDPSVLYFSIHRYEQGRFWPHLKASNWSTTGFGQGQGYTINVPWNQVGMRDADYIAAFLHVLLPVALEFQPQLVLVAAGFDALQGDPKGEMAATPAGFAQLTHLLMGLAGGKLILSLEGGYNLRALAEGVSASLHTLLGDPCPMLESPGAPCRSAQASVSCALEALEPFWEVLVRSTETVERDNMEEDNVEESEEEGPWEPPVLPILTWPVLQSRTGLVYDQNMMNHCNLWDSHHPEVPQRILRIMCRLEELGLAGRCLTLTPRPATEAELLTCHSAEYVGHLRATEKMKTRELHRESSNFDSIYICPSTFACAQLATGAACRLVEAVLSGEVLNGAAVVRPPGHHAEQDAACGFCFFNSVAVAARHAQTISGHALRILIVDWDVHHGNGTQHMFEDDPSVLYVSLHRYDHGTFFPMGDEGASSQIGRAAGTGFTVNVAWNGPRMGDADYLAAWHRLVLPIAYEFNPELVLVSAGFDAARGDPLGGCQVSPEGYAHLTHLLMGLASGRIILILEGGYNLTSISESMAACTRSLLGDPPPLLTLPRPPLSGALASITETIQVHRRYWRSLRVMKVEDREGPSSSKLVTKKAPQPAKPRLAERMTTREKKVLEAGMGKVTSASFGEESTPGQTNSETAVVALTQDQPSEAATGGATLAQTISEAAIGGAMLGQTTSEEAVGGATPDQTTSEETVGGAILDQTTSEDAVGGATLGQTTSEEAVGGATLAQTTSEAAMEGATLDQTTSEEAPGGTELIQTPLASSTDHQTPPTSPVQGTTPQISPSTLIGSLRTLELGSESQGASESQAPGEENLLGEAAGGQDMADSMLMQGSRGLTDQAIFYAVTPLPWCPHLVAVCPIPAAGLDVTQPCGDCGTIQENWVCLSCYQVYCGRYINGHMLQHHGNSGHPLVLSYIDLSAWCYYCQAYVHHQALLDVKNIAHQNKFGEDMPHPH

[2] = Apparent permeability from apical to basolateral side in human Caco2 cells at 10 uM after 2 hrs by LC-MS/MS analysis; format: ADME, cell-based; conditions: Caco-2
Summary of the method: (§1)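 Caco-2 cells seeded at 8.4 × 10^4 cells/cm2 on polycarbonate inserts for 21 days. For A→B, donor was apical (HBSS/MES pH 6.5, 10 µM compound) and receiver basolateral (HBSS/HEPES pH 7.4). For B→A, donor was basolateral (HBSS/HEPES pH 7.4, 10 µM) and receiver apical (HBSS/MES pH 6.5). Incubated at 37 °C for 2 h. Receiver sampled at 30, 60, 90 and 120 min, donor at 0 and 120 min.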

[3] = Apparent permeability from basolateral to apical side in human Caco2 cells assessed as drug recovery at 10 uM after 2 hrs by LC-MS/MS analysis; format: ADME, cell-based; conditions: Caco-2, read-out: Drug recovery; summary of the method: as §1
[4] = Apparent permeability from basolateral to apical side in human Caco2 cells at 10 uM after 2 hrs by LC-MS/MS analysis; format: ADME, cell-based; conditions: Caco-2; summary of the method: as §1
[5] = Efflux ratio of apparent permeability from in human Caco2 cells at 10 uM after 2 hrs by LC-MS/MS analysis; format: ADME, cell-based; conditions: Caco-2; summary of the method: as §1
[6] = Apparent permeability from apical to basolateral side in human Caco2 cells assessed as drug recovery at 10 uM after 2 hrs by LC-MS/MS analysis; format: ADME, cell-based; conditions: Caco-2, read-out: Drug recovery; summary of the method: as §1
NCI-H929 [7] = assay: Antiproliferative activity against human NCI-H929 cells after 48 hrs by SRB assay; format: functional; conditions: NCI-H929, 48 h
Summary of the method: (§2)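 Cells were exposed to test compounds at the indicated concentrations for 48 h. They were then fixed with 10% trichloroacetic acid, stained 30 min with 0.4% SRB in 1% AcOH, and washed with 1% AcOH. Bound dye was solubilized in 10 mM Tris base and OD read at 510 nm. Lines cultured in RPMI 1640 with 20% FBS and penicillin/streptomycin, 37°C, 5% CO2.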

U-266 [8] = assay: Antiproliferative activity against human U266 cells after 48 hrs by SRB assay; format: functional; conditions: U-266, 48 h; summary of the method: as §2
[9] = Antiproliferative activity against human HS5 cells after 48 hrs by SRB assay; format: cell-based; summary of the method: as §2
RPMI-8226 [10] = assay: Antiproliferative activity against human RPMI8226 cells after 48 hrs by SRB assay; format: functional; conditions: RPMI-8226, 48 h; summary of the method: as §2
RPMI-8226 [11] = assay: Cell cycle arrest in human RPMI8226 cells assessed as accumulation at sub-G1 phase at 2.5 nM after 24 hrs by propidium iodide staining based flow cytometry (reference value: 12.25%); format: functional
NCI-H929 [12] = assay: Cell cycle arrest in human NCI-H929 cells assessed as accumulation at G2/M phase at 2.5 nM after 24 hrs by propidium iodide staining based flow cytometry (reference value: 31.63%); format: functional
RPMI-8226 [13] = assay: Antitumor activity against human RPMI8226 cells xenografted in nude mouse assessed as tumor growth inhibition at 1 mg/kg, iv or ip administered once in week for 35 days relative to control; format: functional; conditions: RPMI-8226, 840 h, read-out: TGI
Summary of the method: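 RPMI 8226 cells (1 × 10^7) implanted s.c. in eight-week-old male nude mice. At mean tumor volume 200 mm3, mice randomized into four groups (n = 8). Caliper measurement every 3–4 days, volume L×W²/2. %TGI computed from treated versus control volume changes relative to time 0.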

NCI-H929 [14] = assay: Induction of apoptosis in human NCI-H929 cells at 2.5 nM after 24 hrs by Annexin V/propidium iodide staining based flow cytometry; format: functional, cell-based
NCI-H929 [15] = assay: Cell cycle arrest in human NCI-H929 cells assessed as accumulation at sub-G1 phase at 2.5 nM after 24 hrs by propidium iodide staining based flow cytometry (reference value: 5.59%); format: functional
RPMI-8226 [16] = assay: Cell cycle arrest in human RPMI8226 cells assessed as accumulation at G0/G1 phase at 2.5 nM after 24 hrs by propidium iodide staining based flow cytometry (reference value: 44.67%); format: functional
NCI-H929 [17] = assay: Cell cycle arrest in human NCI-H929 cells assessed as accumulation at S phase at 2.5 nM after 24 hrs by propidium iodide staining based flow cytometry (reference value: 13.5%); format: functional
RPMI-8226 [18] = assay: Cell cycle arrest in human RPMI8226 cells assessed as accumulation at G2/M phase at 2.5 nM after 24 hrs by propidium iodide staining based flow cytometry (reference value: 23.94%); format: functional
RPMI-8226 [19] = assay: Induction of apoptosis in human RPMI8226 cells at 2.5 nM after 24 hrs by Annexin V/propidium iodide staining based flow cytometry; format: functional, cell-based
U-266 [20] = assay: Induction of apoptosis in human U266 cells at 2.5 nM after 24 hrs by Annexin V/propidium iodide staining based flow cytometry; format: functional, cell-based
NCI-H929 [21] = assay: Cell cycle arrest in human NCI-H929 cells assessed as accumulation at G0/G1 phase at 2.5 nM after 24 hrs by propidium iodide staining based flow cytometry (reference value: 49.39%); format: functional
U-266 [22] = assay: Cell cycle arrest in human U266 cells assessed as accumulation at S phase at 2.5 nM after 24 hrs by propidium iodide staining based flow cytometry (reference value: 14.05%); format: functional
RPMI-8226 [23] = assay: Cell cycle arrest in human RPMI8226 cells assessed as accumulation at S phase at 2.5 nM after 24 hrs by propidium iodide staining based flow cytometry (reference value: 19.53%); format: functional
U-266 [24] = assay: Cell cycle arrest in human U266 cells assessed as accumulation at G0/G1 phase at 2.5 nM after 24 hrs by propidium iodide staining based flow cytometry (reference value: 40.29%); format: functional
U-266 [25] = assay: Cell cycle arrest in human U266 cells assessed as accumulation at G2/M phase at 2.5 nM after 24 hrs by propidium iodide staining based flow cytometry (reference value: 35.13%); format: functional
Mus musculus = assay: Toxicity in nude mouse xenografted with human RPMI8226 cells assessed as death at 1 mg/kg, iv or ip administered once in week for 35 days; format: organism-based; conditions: in vivo, 840 h
Summary of the method: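 Male nude mice, eight weeks old, received 1 × 10^7 RPMI 8226 cells subcutaneously. At a mean tumour volume of 200 mm3 they were randomised into four groups (n = 8). Dosing was 1 mg/kg i.v./i.p. once weekly, with vehicle 0.5% EtOH/0.5% Cremophor in 5% dextran. Treatment-related deaths were recorded, and caliper measurements were taken every 3–4 days.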

O=C(NO)c1ccc(CNc2cccc3nccnc23)cc1
IC50 [1]: 0.00589 µM

O=C(NO)c1ccc(C(=O)Nc2cccc3cccnc23)cc1
IC50 [1]: 0.265 µM

O=C(NO)c1ccc(CNc2cccc3c2CCCC3)cc1
IC50 [1]: 0.0253 µM

O=C(NO)c1ccc(CCc2cccc3cccnc23)cc1
IC50 [1]: 0.0417 µM

O=C(NO)c1ccc(NCc2cccc3cccnc23)cc1
IC50 [1]: 0.0074 µM

O=C(NO)c1ccc(CNc2ccc3ncccc3c2)cc1
IC50 [1]: 0.00478 µM

O=C(NO)c1ccc(CNc2ccnc3ccccc23)cc1
IC50 [1]: 0.0215 µM

COC(=O)c1ccccc1-c1c2ccc(=N)cc-2oc2cc(N)ccc12.Cl [RHODAMINE123]
Papp A→B at 2 h, 10 µM [2]: 11.6 nm/s | recovery at 2 h, 10 µM [3]: 93.9% | Papp B→A at 2 h, 10 µM [4]: 75.2 nm/s | efflux ratio at 2 h, 10 µM [5]: 6.5 | recovery at 2 h, 10 µM [6]: 89.8%

O=C(NO)c1ccc(CSc2cccc3cccnc23)cc1
IC50 [1]: 0.00948 µM

O=C(CCCCCCNC(=O)c1cnc(N(c2ccccc2)c2ccccc2)nc1)NO [RICOLINOSTAT]
GI50 (NCI-H929 [7]): > 100 µM | GI50 (U-266 [8]): > 100 µM | GI50 at 48 h [9]: > 100 µM | GI50 (RPMI-8226 [10]): 6.4 µM

O=C(NO)c1ccc(COc2cccc3cccnc23)cc1
IC50 [1]: 0.00283 µM

Cc1ccc2cccc(NCc3ccc(C(=O)NO)cc3)c2n1
IC50 [1]: 0.0114 µM

O=C(NO)c1ccc(CNc2cccc3cn[nH]c23)cc1
IC50 [1]: 0.00356 µM

O=C(NO)c1ccc(C(=O)Nc2cccc3ncccc23)cc1
IC50 [1]: 0.525 µM

O=C(NO)c1ccc(Nc2cccc3cccnc23)cc1
IC50 [1]: 0.129 µM

O=C(NO)c1cccc(CNc2cccc3cccnc23)c1
IC50 [1]: 1.13 µM

O=C(NO)c1ccc(CNc2cncc3ccccc23)cc1
IC50 [1]: 0.00231 µM

O=C(/C=C/c1ccc(CNc2cccc3ncccc23)cc1)NO
IC50 [1]: 0.0253 µM

O=C(NO)c1ccc(CNc2cccc3c2CCC3)cc1
IC50 [1]: 0.0196 µM

O=C(/C=C/c1ccc(CNc2cccc3cccnc23)cc1)NO
IC50 [1]: 0.0417 µM

O=C(NO)c1ccc(CNc2ccc3cccnc3c2)cc1
IC50 [1]: 0.00325 µM

O=C(NO)c1ccc(CNc2cccc3cnccc23)cc1
IC50 [1]: 0.00233 µM

O=C(NO)c1ccc(CNc2cnc3ccccc3c2)cc1
IC50 [1]: 0.403 µM

O=C(NO)c1ccc(CNc2ccc3ccccc3n2)cc1
IC50 [1]: 0.00424 µM

O=C(NO)c1ccc(CNc2cccc3ccncc23)cc1
IC50 [1]: 0.00335 µM

CC(C)C[C@H](NC(=O)[C@H](Cc1ccccc1)NC(=O)c1cnccn1)B(O)O [BORTEZOMIB]
Activity (RPMI-8226 [11]): 10.55% | Activity (NCI-H929 [12]): 16.32% | inhibition in vivo at 1 mg/kg (RPMI-8226 [13]): 70.1% | Activity (NCI-H929 [14]): Active | Activity (NCI-H929 [15]): 42.44% | Activity (RPMI-8226 [16]): 42.97% | Activity (NCI-H929 [17]): 11.59% | Activity (RPMI-8226 [18]): 31.53% | Activity (RPMI-8226 [19]): Active | Activity (U-266 [20]): Active | Activity (NCI-H929 [21]): 29.87% | Activity (U-266 [22]): 7.8% | Activity (RPMI-8226 [23]): 15.19% | Activity (U-266 [24]): 32.66% | Activity (U-266 [25]): 32.22% | Activity (Mus musculus): Toxic
